# The source made the active and inactive calls. The calls are words filed in the database; no cut-off is given here.
# Columns and labels:
# Gallus gallus [1] = experiment: Induction of intestinal calcium absorption in vitamin-D-deficient chicken assessed per 0.2 ml of plasma at 3.3 nmol, ip using 45Ca2+ and 40Ca2+ after 24 hrs; format: functional
# How it was run: (§1)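 Rachitic White Leghorn cockerels (4 weeks on a rachitogenic low-calcium diet without vitamin D, zero-calcium diet for the final 3 days) dosed intraperitoneally. Under light ether anesthesia, 5 μCi 45Ca2+ plus 4 mg 40Ca2+ carrier was placed in the duodenum. Birds were decapitated after 30 min. 45Ca radioactivity counted per 0.2 mL serum aliquot (cpm ± SEM). The enhancement ratio is relative to vitamin D-deficient controls.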
# Gallus gallus [2] = experiment: Induction of bone calcium mobilization in vitamin-D-deficient chicken assessed per 100 ml of serum at 3.3 nmol, ip using 45Ca2+ and 40Ca2+ after 24 hrs; format: functional
# How it was run: (§2)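 White Leghorn cockerels raised 4 weeks on a rachitogenic low-calcium diet without vitamin D, switched to a zero-calcium diet 3 days before assay. Analogue given intraperitoneally. Under light ether anesthesia, 5 μCi 45Ca2+ plus 4 mg 40Ca2+ carrier was put into the exposed duodenum. Birds were decapitated 30 min later and blood allowed to clot. Serum Ca2+ measured by atomic absorption on diluted serum, as mg/100 mL ± SEM.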
# Gallus gallus [3] = experiment: Induction of intestinal calcium absorption in vitamin-D-deficient chicken assessed per 0.2 ml of plasma at 3.3 nmol, ip using 45Ca2+ and 40Ca2+ after 24 hrs relative to control; format: functional; how it was run: as §1
# Gallus gallus [4] = experiment: Induction of bone calcium mobilization in vitamin-D-deficient chicken assessed per 100 ml of serum at 163 nmol, ip using 45Ca2+ and 40Ca2+ after 5 to 36 hrs; format: functional, organism-based
# How it was run: (§3)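 Rachitic chicks given a single 163-nmol intraperitoneal dose and sampled between 5 and 36 h afterward. ICA and BCM were read by the Hibberd–Norman procedure: duodenal 45Ca2+/40Ca2+ load, then serum collected 30 min later. ICA was taken as serum radioactivity and BCM as serum calcium by atomic absorption.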
# Gallus gallus [5] = experiment: Induction of intestinal calcium absorption in vitamin-D-deficient chicken assessed per 0.2 ml of plasma at 163 nmol, ip using 45Ca2+ and 40Ca2+ after 5 to 36 hrs; format: functional, organism-based; how it was run: as §3
# Gallus gallus [6] = species: Gallus gallus; experiment: Displacement of [3H]-1-alpha,25-(OH)2-D3 from chicken intestinal cytosol chromatin receptor after 30 mins by scintillation counting relative to 1-alpha,25-(OH)2-D3
# How it was run: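 Reconstituted chick intestinal cytosol–chromatin receptor system. Nonradioactive competitor plus tritiated 1α,25-(OH)2-D3 (2 × 10^-8 M, constant saturating) with chromatin (375 μg DNA) in cytosol, incubated 30 min at 25 °C. Chromatin reisolated by centrifugation, washed three times (0.5% Triton X-100, 0.01 M Tris-HCl pH 8.5), and bound tritium counted by liquid scintillation. Expressed as RCI, with 1α,25-(OH)2-D3 set at 100.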
# Gallus gallus [7] = experiment: Induction of intestinal calcium absorption in vitamin-D-deficient chicken assessed per 0.2 ml of plasma at 0.60 nmol, ip using 45Ca2+ and 40Ca2+ after 12 hrs; format: functional; how it was run: as §1
# Gallus gallus [8] = experiment: Induction of intestinal calcium absorption in vitamin-D-deficient chicken assessed per 0.2 ml of plasma at 3 nmol, ip using 45Ca2+ and 40Ca2+ after 12 hrs relative to control; format: functional; how it was run: as §1
# Gallus gallus [9] = experiment: Induction of bone calcium mobilization in vitamin-D-deficient chicken assessed per 100 ml of serum at 3 nmol, ip using 45Ca2+ and 40Ca2+ after 12 hrs; format: functional; how it was run: as §2
# Gallus gallus [10] = experiment: Induction of bone calcium mobilization in vitamin-D-deficient chicken assessed per 100 ml of serum at 0.60 nmol, ip using 45Ca2+ and 40Ca2+ after 12 hrs; format: functional; how it was run: as §2
# Gallus gallus [11] = experiment: Induction of intestinal calcium absorption in vitamin-D-deficient chicken assessed per 0.2 ml of plasma at 3 nmol, ip using 45Ca2+ and 40Ca2+ after 12 hrs; format: functional; how it was run: as §1
# Gallus gallus [12] = experiment: Induction of intestinal calcium absorption in vitamin-D-deficient chicken assessed per 0.2 ml of plasma at 0.60 nmol, ip using 45Ca2+ and 40Ca2+ after 12 hrs relative to control; format: functional; how it was run: as §1
# Gallus gallus [13] = experiment: Induction of intestinal calcium absorption in vitamin-D-deficient chicken assessed per 0.2 ml of plasma at 62 nmol, ip using 45Ca2+ and 40Ca2+ after 36 hrs; format: functional; how it was run: as §1
# Gallus gallus [14] = experiment: Induction of intestinal calcium absorption in vitamin-D-deficient chicken assessed per 0.2 ml of plasma at 15.5 nmol, ip using 45Ca2+ and 40Ca2+ after 14 hrs; format: functional; how it was run: as §1
# Gallus gallus [15] = experiment: Induction of intestinal calcium absorption in vitamin-D-deficient chicken assessed per 0.2 ml of plasma at 62 nmol, ip using 45Ca2+ and 40Ca2+ after 36 hrs relative to control; format: functional; how it was run: as §1
# Gallus gallus [16] = experiment: Induction of bone calcium mobilization in vitamin-D-deficient chicken assessed per 100 ml of serum at 62 nmol, ip using 45Ca2+ and 40Ca2+ after 14 hrs; format: functional; how it was run: as §2
# Gallus gallus [17] = experiment: Induction of bone calcium mobilization in vitamin-D-deficient chicken assessed per 100 ml of serum at 62 nmol, ip using 45Ca2+ and 40Ca2+ after 24 hrs; format: functional; how it was run: as §2
# Gallus gallus [18] = experiment: Induction of intestinal calcium absorption in vitamin-D-deficient chicken assessed per 0.2 ml of plasma at 62 nmol, ip using 45Ca2+ and 40Ca2+ after 18 hrs; format: functional; how it was run: as §1
# Gallus gallus [19] = experiment: Induction of intestinal calcium absorption in vitamin-D-deficient chicken assessed per 0.2 ml of plasma at 62 nmol, ip using 45Ca2+ and 40Ca2+ after 18 hrs relative to control; format: functional; how it was run: as §1
# Gallus gallus [20] = experiment: Induction of intestinal calcium absorption in vitamin-D-deficient chicken assessed per 0.2 ml of plasma at 3.1 nmol, ip using 45Ca2+ and 40Ca2+ after 14 hrs; format: functional; how it was run: as §1
# Gallus gallus [21] = experiment: Induction of intestinal calcium absorption in vitamin-D-deficient chicken assessed per 0.2 ml of plasma at 62 nmol, ip using 45Ca2+ and 40Ca2+ after 24 hrs relative to control; format: functional; how it was run: as §1
# Gallus gallus [22] = experiment: Induction of bone calcium mobilization in vitamin-D-deficient chicken assessed per 100 ml of serum at 0.62 nmol, ip using 45Ca2+ and 40Ca2+ after 14 hrs; format: functional; how it was run: as §2
# Gallus gallus [23] = experiment: Induction of intestinal calcium absorption in vitamin-D-deficient chicken assessed per 0.2 ml of plasma at 0.62 nmol, ip using 45Ca2+ and 40Ca2+ after 14 hrs; format: functional; how it was run: as §1
# Gallus gallus [24] = experiment: Induction of intestinal calcium absorption in vitamin-D-deficient chicken assessed per 0.2 ml of plasma at 310 nmol, ip using 45Ca2+ and 40Ca2+ after 14 hrs relative to control; format: functional; how it was run: as §1
# Gallus gallus [25] = experiment: Induction of intestinal calcium absorption in vitamin-D-deficient chicken assessed per 0.2 ml of plasma at 62 nmol, ip using 45Ca2+ and 40Ca2+ after 14 hrs relative to control; format: functional; how it was run: as §1
# Gallus gallus [26] = experiment: Induction of intestinal calcium absorption in vitamin-D-deficient chicken assessed per 0.2 ml of plasma at 62 nmol, ip using 45Ca2+ and 40Ca2+ after 24 hrs; format: functional; how it was run: as §1
# Gallus gallus [27] = experiment: Induction of bone calcium mobilization in vitamin-D-deficient chicken assessed per 100 ml of serum at 62 nmol, ip using 45Ca2+ and 40Ca2+ after 36 hrs; format: functional; how it was run: as §2
# Gallus gallus [28] = experiment: Induction of intestinal calcium absorption in vitamin-D-deficient chicken assessed per 0.2 ml of plasma at 3.1 nmol, ip using 45Ca2+ and 40Ca2+ after 14 hrs relative to control; format: functional; how it was run: as §1
# Gallus gallus [29] = experiment: Induction of bone calcium mobilization in vitamin-D-deficient chicken assessed per 100 ml of serum at 3.1 nmol, ip using 45Ca2+ and 40Ca2+ after 14 hrs; format: functional; how it was run: as §2
# Gallus gallus [30] = experiment: Induction of bone calcium mobilization in vitamin-D-deficient chicken assessed per 100 ml of serum at 310 nmol, ip using 45Ca2+ and 40Ca2+ after 14 hrs; format: functional; how it was run: as §2
# Gallus gallus [31] = experiment: Induction of intestinal calcium absorption in vitamin-D-deficient chicken assessed per 0.2 ml of plasma at 310 nmol, ip using 45Ca2+ and 40Ca2+ after 14 hrs; format: functional; how it was run: as §1
# Gallus gallus [32] = experiment: Induction of intestinal calcium absorption in vitamin-D-deficient chicken assessed per 0.2 ml of plasma at 0.62 nmol, ip using 45Ca2+ and 40Ca2+ after 14 hrs relative to control; format: functional; how it was run: as §1
# Gallus gallus [33] = experiment: Induction of bone calcium mobilization in vitamin-D-deficient chicken assessed per 100 ml of serum at 15.5 nmol, ip using 45Ca2+ and 40Ca2+ after 14 hrs; format: functional; how it was run: as §2
# Gallus gallus [34] = experiment: Induction of bone calcium mobilization in vitamin-D-deficient chicken assessed per 100 ml of serum at 62 nmol, ip using 45Ca2+ and 40Ca2+ after 18 hrs; format: functional; how it was run: as §2
# Gallus gallus [35] = experiment: Induction of intestinal calcium absorption in vitamin-D-deficient chicken assessed per 0.2 ml of plasma at 15.5 nmol, ip using 45Ca2+ and 40Ca2+ after 14 hrs relative to control; format: functional; how it was run: as §1
# Gallus gallus [36] = experiment: Induction of intestinal calcium absorption in vitamin-D-deficient chicken assessed per 0.2 ml of plasma at 62 nmol, ip using 45Ca2+ and 40Ca2+ after 14 hrs; format: functional; how it was run: as §1
compound,measurement,setting,value
C=C1CC[C@H](O)C/C1=C/C=C1\CCC[C@]2(C)[C@@H]([C@H](C)CCCC(C)C)CC[C@@H]12 [CHOLECALCIFEROL],Activity,Gallus gallus [1],2430 cpm
same,Activity,Gallus gallus [2],6.3 mg
same,Ratio,Gallus gallus [3],4.6
C=C1CC[C@H](O)C/C1=C\C=C1/CCC[C@]2(C)[C@@H]([C@H](C)CCC(C)(C)O)CC[C@@H]12,Activity,Gallus gallus [4],inactive
same,Activity,Gallus gallus [5],inactive
same,RCI,Gallus gallus [6],0.1%
C=C1CC[C@H](O)C/C1=C\C=C1/CCC[C@]2(C)[C@@H]([C@H](C)CCCC(C)(C)O)CC[C@@H]12,Activity,Gallus gallus [4],Active
same,Activity,Gallus gallus [5],Active
same,RCI,Gallus gallus [6],0.58%
C=C1CC[C@H](O)C/C1=C\C=C1/CCC[C@]2(C)[C@@H]([C@H](C)CCCCC(C)(C)O)CC[C@@H]12,RCI,Gallus gallus [6],0.066%
C=C1/C(=C\C=C2/CCC[C@]3(C)[C@@H]([C@H](C)CCCC(C)(C)O)CC[C@@H]23)C[C@@H](O)C[C@@H]1O [CALCITRIOL],Activity,Gallus gallus [4],Active
same,Activity,Gallus gallus [7],1630 cpm
same,Ratio,Gallus gallus [8],2.5
same,Activity,Gallus gallus [9],6.1 mg
same,Activity,Gallus gallus [10],6.6 mg
same,Activity,Gallus gallus [11],1320 cpm
same,Activity,Gallus gallus [5],Active
same,Ratio,Gallus gallus [12],3.1
C=C1CC[C@H](O)C/C1=C/C=C1\CCC[C@]2(C)[C@@H]([C@H](C)CCCC(C)(C)O)CC[C@@H]12,Activity,Gallus gallus [4],Active
same,Activity,Gallus gallus [5],Active
C=C1/C(=C\C=C2/CCC[C@]3(C)[C@@H]([C@H](C)CCC(C)(C)O)CC[C@@H]23)C[C@@H](O)C[C@@H]1O,Activity,Gallus gallus [13],590 cpm
same,Activity,Gallus gallus [14],680 cpm
same,Ratio,Gallus gallus [15],1.1
same,Activity,Gallus gallus [16],5 mg
same,Activity,Gallus gallus [17],5.4 mg
same,Activity,Gallus gallus [18],1470 cpm
same,Ratio,Gallus gallus [19],2.8
same,Activity,Gallus gallus [20],560 cpm
same,Ratio,Gallus gallus [21],1.5
same,Activity,Gallus gallus [22],4.8 mg
same,Activity,Gallus gallus [23],420 cpm
same,Ratio,Gallus gallus [24],2.9
same,Ratio,Gallus gallus [25],1.8
same,Activity,Gallus gallus [26],770 cpm
same,Activity,Gallus gallus [27],4.3 mg
same,Ratio,Gallus gallus [28],1.1
same,Activity,Gallus gallus [29],4.4 mg
same,Activity,Gallus gallus [30],6.5 mg
same,Activity,Gallus gallus [31],1530 cpm
same,Ratio,Gallus gallus [32],0.8
same,Activity,Gallus gallus [33],5.1 mg
same,Activity,Gallus gallus [34],5.6 mg
same,RCI,Gallus gallus [6],46%
same,Ratio,Gallus gallus [35],1.3
same,Activity,Gallus gallus [36],930 cpm
